Experimental data taken from ChEMBL document CHEMBL5335771, “Thioxanthenone-based derivatives as multitarget therapeutic leads for Alzheimer's disease” (Eur J Med Chem, 2023).

Columns and labels:
[1] = Cytotoxicity against mouse brain Primary embryonic cortical cell assessed as cell death at 30 uM incubated for 5 hrs by propidium iodide dye based spectrofluorometric analysis relative to control; type: toxicity
In short: (§1)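 Primary cortical cultures from E16.5 mouse embryo brains, trypsinized, plated on poly-D-lysine, grown in Neurobasal with glutamine, glucose, 5% horse serum and B27; compounds added at 4 DIV. Propidium iodide 30 μM; baseline F1 read 1 h after PI; ex 530/em 645 nm. Fmax after digitonin permeabilization. % death = 100×(Fn−F1)/(Fmax−F1); mean of three independent experiments.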

[2] = Cytotoxicity against mouse brain Primary embryonic cortical cell assessed as cell death at 2.5 uM incubated for 4 hrs by propidium iodide dye based spectrofluorometric analysis relative to control; type: toxicity; in short: as §1
[3] = Cytotoxicity against mouse brain Primary embryonic cortical cell assessed as cell death at 5 uM incubated for 3 hrs by propidium iodide dye based spectrofluorometric analysis relative to control; type: toxicity; in short: as §1
[4] = Cytotoxicity against mouse brain Primary embryonic cortical cell assessed as cell death at 2.5 uM incubated for 72 hrs by propidium iodide dye based spectrofluorometric analysis relative to control; type: toxicity; in short: as §1
[5] = Cytotoxicity against mouse brain Primary embryonic cortical cell assessed as cell death at 30 uM incubated for 2 hrs by propidium iodide dye based spectrofluorometric analysis relative to control; type: toxicity; in short: as §1
[6] = Cytotoxicity against mouse brain Primary embryonic cortical cell assessed as cell death at 10 uM incubated for 3 hrs by propidium iodide dye based spectrofluorometric analysis relative to control; type: toxicity; in short: as §1
[7] = Cytotoxicity against mouse brain Primary embryonic cortical cell assessed as cell death at 5 uM incubated for 2 hrs by propidium iodide dye based spectrofluorometric analysis relative to control; type: toxicity; in short: as §1
[8] = Cytotoxicity against mouse brain Primary embryonic cortical cell assessed as cell death at 10 uM incubated for 1 hr by propidium iodide dye based spectrofluorometric analysis relative to control; type: toxicity; in short: as §1
[9] = Cytotoxicity against mouse brain Primary embryonic cortical cell assessed as cell death at 30 uM incubated for 3 hrs by propidium iodide dye based spectrofluorometric analysis relative to control; type: toxicity; in short: as §1
[10] = Cytotoxicity against mouse brain Primary embryonic cortical cell assessed as cell death at 2.5 uM incubated for 3 hrs by propidium iodide dye based spectrofluorometric analysis relative to control; type: toxicity; in short: as §1
[11] = Cytotoxicity against mouse brain Primary embryonic cortical cell assessed as cell death at 5 uM incubated for 72 hrs by propidium iodide dye based spectrofluorometric analysis relative to control; type: toxicity; in short: as §1
[12] = Cytotoxicity against mouse brain Primary embryonic cortical cell assessed as cell death at 5 uM incubated for 24 hrs by propidium iodide dye based spectrofluorometric analysis relative to control; type: toxicity; in short: as §1
[13] = Cytotoxicity against mouse brain Primary embryonic cortical cell assessed as cell death at 2.5 uM incubated for 5 hrs by propidium iodide dye based spectrofluorometric analysis relative to control; type: toxicity; in short: as §1
[14] = Cytotoxicity against mouse brain Primary embryonic cortical cell assessed as cell death at 10 uM incubated for 5 hrs by propidium iodide dye based spectrofluorometric analysis relative to control; type: toxicity; in short: as §1
[15] = Cytotoxicity against mouse brain Primary embryonic cortical cell assessed as cell death at 30 uM incubated for 6 hrs by propidium iodide dye based spectrofluorometric analysis relative to control; type: toxicity; in short: as §1
[16] = Cytotoxicity against mouse brain Primary embryonic cortical cell assessed as cell death at 2.5 uM incubated for 2 hrs by propidium iodide dye based spectrofluorometric analysis relative to control; type: toxicity; in short: as §1
[17] = Cytotoxicity against mouse brain Primary embryonic cortical cell assessed as cell death at 10 uM incubated for 72 hrs by propidium iodide dye based spectrofluorometric analysis relative to control; type: toxicity; in short: as §1
[18] = Cytotoxicity against mouse brain Primary embryonic cortical cell assessed as cell death at 5 uM incubated for 4 hrs by propidium iodide dye based spectrofluorometric analysis relative to control; type: toxicity; in short: as §1
[19] = Cytotoxicity against mouse brain Primary embryonic cortical cell assessed as cell death at 5 uM incubated for 48 hrs by propidium iodide dye based spectrofluorometric analysis relative to control; type: toxicity; in short: as §1
[20] = Cytotoxicity against mouse brain Primary embryonic cortical cell assessed as cell death at 30 uM incubated for 24 hrs by propidium iodide dye based spectrofluorometric analysis relative to control; type: toxicity; in short: as §1
[21] = Cytotoxicity against mouse brain Primary embryonic cortical cell assessed as cell death at 2.5 uM incubated for 48 hrs by propidium iodide dye based spectrofluorometric analysis relative to control; type: toxicity; in short: as §1
[22] = molecular target: T1, Microtubule-associated protein tau (Homo sapiens, UniProt P10636); assay: Inhibition of tau (unknown origin) aggregation expressed in Escherichia coli BL21 (DE3)
In short: (§2)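 E. coli BL21(DE3) carrying pTARA (T7 RNA polymerase under PBAD) and pRKT42 (four-repeat tau) grown at 37 °C in M9 with 0.5% glucose, antibiotics and 250 μM ThS to OD600 0.6. […] ThS fluorescence ex 430/em 485 nm, normalized to tau-expressing cells (100%) and non-expressing cells (0%); OD600 checked for growth.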
Target sequence in this assay (P10636 whole entry): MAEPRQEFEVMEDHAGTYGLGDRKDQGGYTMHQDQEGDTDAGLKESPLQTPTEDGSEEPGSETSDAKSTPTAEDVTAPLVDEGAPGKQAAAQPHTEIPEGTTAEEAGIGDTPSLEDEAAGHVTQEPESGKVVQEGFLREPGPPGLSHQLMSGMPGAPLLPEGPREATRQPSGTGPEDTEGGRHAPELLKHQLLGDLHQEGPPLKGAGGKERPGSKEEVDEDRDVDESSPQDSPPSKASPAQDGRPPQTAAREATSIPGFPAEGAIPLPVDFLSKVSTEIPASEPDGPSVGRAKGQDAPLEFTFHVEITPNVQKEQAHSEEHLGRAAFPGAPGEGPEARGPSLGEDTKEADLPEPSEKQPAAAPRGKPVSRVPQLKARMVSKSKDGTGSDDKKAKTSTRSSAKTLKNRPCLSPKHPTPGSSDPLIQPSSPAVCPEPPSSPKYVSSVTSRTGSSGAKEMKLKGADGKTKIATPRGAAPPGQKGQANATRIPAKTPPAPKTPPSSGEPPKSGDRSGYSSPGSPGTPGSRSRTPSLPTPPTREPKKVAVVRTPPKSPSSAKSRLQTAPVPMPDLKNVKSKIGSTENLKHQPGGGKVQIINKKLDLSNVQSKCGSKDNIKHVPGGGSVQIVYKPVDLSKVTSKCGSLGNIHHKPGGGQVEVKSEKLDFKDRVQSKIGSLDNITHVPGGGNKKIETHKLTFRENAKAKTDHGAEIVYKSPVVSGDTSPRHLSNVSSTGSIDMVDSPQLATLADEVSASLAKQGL

[23] = Cytotoxicity against mouse brain Primary embryonic cortical cell assessed as cell death at 5 uM incubated for 6 hrs by propidium iodide dye based spectrofluorometric analysis relative to control; type: toxicity; in short: as §1
[24] = Cytotoxicity against mouse brain Primary embryonic cortical cell assessed as cell death at 10 uM incubated for 2 hrs by propidium iodide dye based spectrofluorometric analysis relative to control; type: toxicity; in short: as §1
[25] = Cytotoxicity against mouse brain Primary embryonic cortical cell assessed as cell death at 10 uM incubated for 24 hrs by propidium iodide dye based spectrofluorometric analysis relative to control; type: toxicity; in short: as §1
[26] = Cytotoxicity against mouse brain Primary embryonic cortical cell assessed as cell death at 30 uM incubated for 48 hrs by propidium iodide dye based spectrofluorometric analysis relative to control; type: toxicity; in short: as §1
[27] = Cytotoxicity against mouse brain Primary embryonic cortical cell assessed as cell death at 30 uM incubated for 72 hrs by propidium iodide dye based spectrofluorometric analysis relative to control; type: toxicity; in short: as §1
[28] = Cytotoxicity against mouse brain Primary embryonic cortical cell assessed as cell death at 10 uM incubated for 6 hrs by propidium iodide dye based spectrofluorometric analysis relative to control; type: toxicity; in short: as §1
[29] = Cytotoxicity against mouse brain Primary embryonic cortical cell assessed as cell death at 10 uM incubated for 48 hrs by propidium iodide dye based spectrofluorometric analysis relative to control; type: toxicity; in short: as §1
[30] = Cytotoxicity against mouse brain Primary embryonic cortical cell assessed as cell death at 5 uM incubated for 1 hr by propidium iodide dye based spectrofluorometric analysis relative to control; type: toxicity; in short: as §1
[31] = Cytotoxicity against mouse brain Primary embryonic cortical cell assessed as cell death at 2.5 uM incubated for 1 hr by propidium iodide dye based spectrofluorometric analysis relative to control; type: toxicity; in short: as §1
[32] = Cytotoxicity against mouse brain Primary embryonic cortical cell assessed as cell death at 2.5 uM incubated for 6 hrs by propidium iodide dye based spectrofluorometric analysis relative to control; type: toxicity; in short: as §1
[33] = Cytotoxicity against mouse brain Primary embryonic cortical cell assessed as cell death at 5 uM incubated for 5 hrs by propidium iodide dye based spectrofluorometric analysis relative to control; type: toxicity; in short: as §1
[34] = Cytotoxicity against mouse brain Primary embryonic cortical cell assessed as cell death at 2.5 uM incubated for 24 hrs by propidium iodide dye based spectrofluorometric analysis relative to control; type: toxicity; in short: as §1
[35] = Cytotoxicity against mouse brain Primary embryonic cortical cell assessed as cell death at 10 uM incubated for 4 hrs by propidium iodide dye based spectrofluorometric analysis relative to control; type: toxicity; in short: as §1
[36] = Cytotoxicity against mouse brain Primary embryonic cortical cell assessed as cell death at 30 uM incubated for 4 hrs by propidium iodide dye based spectrofluorometric analysis relative to control; type: toxicity; in short: as §1
[37] = Cytotoxicity against mouse brain Primary embryonic cortical cell assessed as cell death at 30 uM incubated for 1 hr by propidium iodide dye based spectrofluorometric analysis relative to control; type: toxicity; in short: as §1
[38] = molecular target: T2, Amyloid-beta precursor protein (Homo sapiens, UniProt P05067); assay: Inhibition of amyloid beta 40 peptide (unknown origin) aggregation incubated for 2 hr by ThT fluorescence based spectrofluorimetric analysis
T2 sequence (P05067 whole entry): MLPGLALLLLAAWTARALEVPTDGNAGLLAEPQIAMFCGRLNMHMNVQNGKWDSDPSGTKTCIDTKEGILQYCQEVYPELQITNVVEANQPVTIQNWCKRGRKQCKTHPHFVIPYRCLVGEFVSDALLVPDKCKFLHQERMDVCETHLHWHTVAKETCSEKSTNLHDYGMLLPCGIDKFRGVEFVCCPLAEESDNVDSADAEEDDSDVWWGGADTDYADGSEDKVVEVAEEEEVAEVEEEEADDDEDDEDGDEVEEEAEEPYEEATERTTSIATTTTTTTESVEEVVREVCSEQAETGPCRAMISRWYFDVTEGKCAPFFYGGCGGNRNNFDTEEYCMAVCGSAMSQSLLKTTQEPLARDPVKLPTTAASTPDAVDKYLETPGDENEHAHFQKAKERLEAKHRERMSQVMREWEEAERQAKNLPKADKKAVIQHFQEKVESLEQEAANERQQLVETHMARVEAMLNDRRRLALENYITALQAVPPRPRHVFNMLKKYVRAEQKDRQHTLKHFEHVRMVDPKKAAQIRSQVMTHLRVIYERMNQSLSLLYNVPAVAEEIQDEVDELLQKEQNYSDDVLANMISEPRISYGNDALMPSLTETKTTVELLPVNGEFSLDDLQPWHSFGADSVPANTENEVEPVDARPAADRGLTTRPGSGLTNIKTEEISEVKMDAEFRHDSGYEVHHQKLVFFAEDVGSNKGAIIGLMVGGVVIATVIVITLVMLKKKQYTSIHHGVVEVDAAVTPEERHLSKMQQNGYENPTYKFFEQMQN
In short: (§3)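 Aβ40 peptide aggregation enhanced with 2% HFIP; thioflavin T fluorescence read-out; run in triplicate.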

[39] = molecular target: T1, Microtubule-associated protein tau; assay: Inhibition of tau (unknown origin) aggregation expressed in Escherichia coli BL21 (DE3) at 10 uM relative to control; in short: as §2
Target sequence in this assay (P10636 whole entry): as the sequence (P10636 whole entry) above

[40] = Cytotoxicity against green monkey Vero 76 cells incubated for 48 to 96 hrs by crystal violet staining assay; type: toxicity, cell-based; settings: green monkey (Chlorocebus sabaeus)
[41] = molecular target: T2, Amyloid-beta precursor protein; assay: Inhibition of amyloid beta 40 peptide (unknown origin) aggregation at 100 uM incubated for 2 hr by ThT fluorescence based spectrofluorimetric analysis relative to control; in short: as §3
[42] = Cytotoxicity against rat Primary cerebellar granule neuron assessed as cell viability at 10 uM relative to control; type: toxicity, cell-based, Cerebellar granule neurone; settings: primary cerebellar granule neurons, read-out: Activity
[43] = Cytotoxicity against human SH-SY5Y cells incubated for 24 hrs by MTT assay; type: toxicity, cell-based
[44] = molecular target: T1, Microtubule-associated protein tau; assay: Inhibition of PHF6 peptide (unknown origin) aggregation at 10 uM measured after 3 hrs by thioflavin T fluorescence based fluorimetric analysis relative to control
Target sequence in this assay (P10636 whole entry, looked up): as the sequence (P10636 whole entry) above

COc1ccc2sc3c(C)ccc(NCCC[C@@H]4CCCN5CCCC[C@H]45)c3c(=O)c2c1
Activity [1]: 9.3% | Activity [2]: 2.2% | Activity [3]: 1.8% | Activity [4]: 33.6% | Activity [5]: 5.7% | Activity [6]: 4.9% | Activity [7]: 3.4% | Activity [8]: 4.2% | Activity [9]: 7.1% | Activity [10]: 1.8% | Activity [11]: 37.6% | Activity [12]: 17.8% | Activity [13]: 1.9% | Activity [14]: 6.1% | Activity [15]: 10.7% | Activity [16]: 1.6% | Activity [17]: 42.1% | Activity [18]: 3.3% | Activity [19]: 27.8% | Activity [20]: 48.6% | Activity [21]: 18.4% | IC50 [22]: 5.9 µM | Activity [23]: 5.7% | Activity [24]: 5.8% | Activity [25]: 19.6% | Activity [26]: 52.4% | Activity [27]: 54.3% | Activity [28]: 4% | Activity [29]: 27.4% | Activity [30]: 1% | Activity [31]: -0.1% | Activity [32]: 2% | Activity [33]: 4.4% | Activity [34]: 8.9% | Activity [35]: 5.3% | Activity [36]: 9.5% | Activity [37]: 3.8% | IC50 [38]: 2.5 µM

O=c1c2ccccc2sc2c([N+](=O)[O-])ccc(NCCC[C@@H]3CCCN4CCCC[C@H]34)c12
Activity [1]: 51% | Activity [2]: 4.7% | Activity [3]: 5% | Activity [4]: 79.6% | Activity [5]: 19.1% | Activity [6]: 6.4% | Activity [7]: 2.9% | Activity [8]: -3.1% | Activity [9]: 29.7% | Activity [10]: 3.7% | Activity [11]: 79.4% | Activity [12]: 77% | Activity [13]: 5.2% | Activity [14]: 31% | Activity [15]: 54.3% | Activity [16]: 3.1% | Activity [17]: 74.8% | Activity [18]: 4.3% | Activity [19]: 72.4% | Activity [20]: 82.1% | Activity [21]: 83.3% | inhibition [39]: 22% | Activity [23]: 5.7% | Activity [24]: 1.7% | Activity [25]: 86.1% | Activity [26]: 82.9% | Activity [27]: 80.8% | Activity [28]: 35.9% | Activity [29]: 79.1% | Activity [30]: 1.6% | Activity [31]: 0.3% | Activity [32]: 5.2% | Activity [33]: 6.6% | Activity [34]: 85.5% | Activity [35]: 16.2% | Activity [36]: 42% | Activity [37]: 11.6% | IC50 [38]: 13 µM

Cc1ccc(NC[C@@H]2CCCN3CCCC[C@H]23)c2c(=O)c3ccccc3sc12
IC50 [40]: 12.4 µM | IC50 [38]: 28 µM

CCN(CC)CCNc1ccc(C)c2sc3ccccc3c(=O)c12 [LUCANTHONE]
IC50 [40]: 12.4 µM | IC50 [22]: 10.9 µM | IC50 [38]: 24 µM

CCN(CC)CCCNc1ccc(C)c2oc3ccccc3c(=O)c12
inhibition [41]: 55% | IC50 [22]: 16 µM

Cc1ccc(NCC[C@@H]2CCCN3CCCC[C@H]23)c2c(=O)c3ccccc3sc12
IC50 [40]: 12.4 µM | IC50 [22]: 46 µM | viability at 10 µM [42]: 78% | IC50 at 24 h [43]: 7.22 µM | inhibition [44]: > 80%
